The results in this text go back to ChEMBL document CHEMBL1122970, “Synthesis and antitumor and antiviral activities of a series of 1-beta-D-ribofuranosyl-5-halocytosine (5-halocytidine) cyclic 3',5'-monophosphates” (1985).

Assay [1] relates to P388. Put plainly: In vitro antitumor activity against P388 cell line in mice; B indicates inactive at 10e-1 mmol/L. The format is functional, cell-based. Particulars: Mus musculus. Summed up: (§1)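 Cells at 1 × 10⁶ cells/mL were incubated with filter-sterilized compound in growth medium, in duplicate, at log concentrations from 1 × 10⁻⁹ to 1 × 10⁻⁴ M. After 48 h at 37 °C, Coulter counts were taken and growth was expressed as a percentage of untreated controls. ID₅₀ is the concentration giving 50% growth inhibition.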

For assay [2], the system named is Human alphaherpesvirus 2. As to the kind of experiment: In vitro antiviral activity against Herpes simplex virus -2 strain MS was evaluated in african green monkey kidney. The format is functional.
Assay [3] has as its system Human alphaherpesvirus 2. As to the kind of experiment: Antiviral activity against Herpes simplex virus -2 strain MS was evaluated in african green monkey kidney. It counts as functional.
In assay [4] the test system is Coxsackievirus B1. Put plainly: Antiviral activity against Coxsackie B1 strain HA 201468 was evaluated in african green monkey kidney. The format is functional. Summed up: (§2)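 Confluent Vero monolayers (4 × 10⁴ cells/well, EMEM with 10% heat-inactivated newborn bovine serum, 24 h at 37 °C, 5% CO₂) were infected per well with Cox B1 200, Reo 3 470 or VSV 2 TCID₅₀ units. After 30 min adsorption, compound was added at seven 0.5-log steps, final 5 × 10⁻⁶ to 5 × 10⁻³ M, in duplicate wells. CPE was scored microscopically 0–4 at 72 h to give VR, and ED₅₀ was checked on crystal-violet-stained plates.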

Assay [5] has as its system Human respirovirus 3. Put plainly: In vitro antiviral activity against Para influenza virus type 3 strain C243 was evaluated in african green monkey kidney. The format is functional.
For assay [6], the system named is Vesicular stomatitis virus. Put plainly: Antiviral activity against Vesicular stomatitis virus strain indiana was evaluated in african green monkey kidney. It counts as functional. An outline of the steps:
as §2

Assay [7] concerns Vesicular stomatitis virus. Put plainly: In vitro antiviral activity against Vesicular stomatitis virus strain indiana was evaluated in african green monkey kidney. The format is functional. Summed up: as §2
Assay [8] relates to Mammalian orthoreovirus 3. As to the kind of experiment: In vitro antiviral activity against Reovirus type 3 strain Abney was evaluated in african green monkey kidney. It counts as functional. Summed up:
as §2

Assay [9] concerns Human alphaherpesvirus 1. As to the kind of experiment: In vitro antiviral activity against Herpes simplex virus -1 strain KOS was evaluated in african green monkey kidney. The format is functional.
Assay [10] relates to Human respirovirus 3. As to the kind of experiment: Antiviral activity against Para influenza virus type 3 strain C243 was evaluated in african green monkey kidney. It counts as functional.
Assay [11] concerns Coxsackievirus B1. Put plainly: In vitro antiviral activity against Coxsackie B1 strain HA 201468 was evaluated in african green monkey kidney. It counts as functional. Summed up:
as §2

The test system of assay [12] is Mammalian orthoreovirus 3. As to the kind of experiment: Antiviral activity against Reovirus type 3 strain Abney was evaluated in african green monkey kidney. The format is functional. An outline of the steps:
as §2

Assay [13] concerns L1210. As to the kind of experiment: In vitro antitumor activity against L1210 cell line in mice; B indicates inactive at 10e-1 mmol/L. The format is functional, cell-based. Particulars: Mus musculus. An outline of the steps: as §1
Assay [14] deals with Vaccinia virus. As to the kind of experiment: In vitro antiviral activity against Vaccinia virus strain Elstree was evaluated in african green monkey kidney. The format is functional, Orthopoxvirus vaccinia.
The next assay deals with Vero. Put plainly: In vitro cytotoxicity against Vero cells. It counts as functional, Chlorocebus sabaeus.
Assay [15] deals with Vaccinia virus. As to the kind of experiment: Antiviral activity against Vaccinia virus strain Elstree was evaluated in african green monkey kidney. It counts as functional, Orthopoxvirus vaccinia.
Assay [16] deals with Human alphaherpesvirus 1. As to the kind of experiment: Antiviral activity against Herpes simplex virus -1 strain KOS was evaluated in african green monkey kidney. It counts as functional.
Assay [17] concerns L1210. Put plainly: In vitro antitumor activity against L1210 cell line in mice. The format is functional, Mus musculus. Summed up:
as §1

The subject of assay [18] is P388. As to the kind of experiment: In vitro antitumor activity against P388 cell line in mice. It counts as functional, Mus musculus. Summed up:
as §1

The subject of assay [19] is Human alphaherpesvirus 1. Put plainly: Antiviral activity against Herpes simplex virus -1 strain MS was evaluated in african green monkey kidney. The format is functional.

Several values for one entry are separate records, joined by “and”; a condition that tells them apart may be missing. Equal entries are not always repeated. Activity calls are given as the source filed them. The calls are words filed in the database; no cut-off is given here.

Regarding `N.Nc1nc(=O)n([C@@H]2O[C@@H]3CO[PH](O)(O)O[C@H]3[C@H]2O)cc1Br`, the ID50 result with P388 [1] and in the assay on L1210 [13] was “inactive” throughout. The Virus rating was found to be 0.2 in the assay on Human alphaherpesvirus 2 [2]; 0 in the assay on Human respirovirus 3 [5]; 0 in assay [7]; 0 in [8]; 0.1 with Human alphaherpesvirus 1 [9]; 0 in the assay with Coxsackievirus B1 [11]. The Virus rating with Vaccinia virus [14] was 0.1. Also, the ED50 with Human alphaherpesvirus 2 [3] is 5000 µM; with Coxsackievirus B1 [4], > 5000 µM; in assay [6] it was > 5000 µM; in the assay with Human respirovirus 3 [10], > 5000 µM; in assay [12] it was > 5000 µM; in the assay on Vaccinia virus [15], 5000 µM. Besides, the ED50 with Human alphaherpesvirus 1 [16] is > 5000 µM. Further, the Cytotoxicity with Vero was 2 mM l-1 and 5 mM l-1.
As to `N.Nc1nc(=O)n([C@@H]2O[C@@H]3CO[PH](O)(O)O[C@H]3[C@H]2O)cc1Cl`, the ID50 result in the assay on P388 [1] and in the assay on L1210 [13] was “inactive” throughout. For the same molecule, the Virus rating is reported as 0.1 in the assay with Human alphaherpesvirus 2 [2]; 0 in the assay on Human respirovirus 3 [5]; 0 in assay [7]; 0 in assay [8]; 0 in the assay with Human alphaherpesvirus 1 [9]; 0 in the assay on Coxsackievirus B1 [11]. This molecule also came in with a Virus rating in the assay on Vaccinia virus [14] of 0. Also, the ED50 (in the assay with Human alphaherpesvirus 2 [3]; with Coxsackievirus B1 [4]; in assay [6]; in the assay with Human respirovirus 3 [10]; in assay [12]; with Vaccinia virus [15]) was > 5000 µM each time. The ED50 in the assay with Human alphaherpesvirus 1 [16] is > 5000 µM. The Cytotoxicity in the assay on Vero stood at 5 mM.
With `N.Nc1nc(=O)n([C@@H]2O[C@@H]3CO[PH](O)(O)O[C@H]3[C@H]2O)cc1I`, the ID50 entry with P388 [1] and in the assay on L1210 [13] was “inactive” throughout. Also, the Virus rating is 0 in the assay on Human alphaherpesvirus 2 [2]; 0 in the assay with Human respirovirus 3 [5]; 0.2 in assay [7]; 0 in assay [8]; 0 in the assay with Human alphaherpesvirus 1 [9]; 0 in the assay with Coxsackievirus B1 [11]. In the assay with Vaccinia virus [14], this molecule gave a Virus rating of 0. In addition, the ED50 (in the assay on Human alphaherpesvirus 2 [3]; in the assay on Coxsackievirus B1 [4]; in assay [6]; with Human respirovirus 3 [10]; in assay [12]; in the assay on Vaccinia virus [15]) was > 5000 µM each time. Besides, in the assay on Human alphaherpesvirus 1 [16], the ED50 is > 5000 µM. The Cytotoxicity in the assay with Vero was 2 mM l-1 and 5 mM l-1.
Consider `Nc1nc(=O)[nH]cc1F` [FLUCYTOSINE], for which the ID50 entry in the assay on P388 [1] and in the assay on L1210 [13] was “inactive” in each case. Besides, the Virus rating with Human alphaherpesvirus 2 [2] was 0.5; with Human respirovirus 3 [5], 0.4; in the assay on Human alphaherpesvirus 1 [9] it was 0; in the assay with Vaccinia virus [14], 0. Moreover, the ED50 with Human alphaherpesvirus 2 [3], in the assay with Human respirovirus 3 [10], with Vaccinia virus [15] and with Human alphaherpesvirus 1 [16] was > 5000 µM each time. In addition, the Cytotoxicity with Vero came to 5 mM.
Turning to `N.Nc1nc(=O)n([C@@H]2O[C@@H]3CO[PH](O)(O)O[C@H]3[C@H]2O)cc1F`, the Virus rating in the assay with Human alphaherpesvirus 2 [2] stood at 0.9; in the assay on Human respirovirus 3 [5], 0.1; in assay [7] it was 0.2; in [8], 0; in the assay on Human alphaherpesvirus 1 [9] it was 0.6; with Coxsackievirus B1 [11], 0. The same molecule registered a Virus rating with Vaccinia virus [14] of 0.6. Also, the ED50 with Human alphaherpesvirus 2 [3] is 92 µM; in the assay on Coxsackievirus B1 [4], > 5000 µM; in [6], 5000 µM; in the assay with Human respirovirus 3 [10] it was > 5000 µM; in assay [12], > 5000 µM; with Vaccinia virus [15], 290 µM. This molecule returned an ED50 with Human alphaherpesvirus 1 [16] of 220 µM. In addition, the ID50 with L1210 [17] and in the assay on P388 [18] was 0.31 µM in each case. Besides, the Cytotoxicity in the assay on Vero was 0.2 mM l-1 and 0.5 mM l-1.
`Nc1nc(=O)n([C@@H]2O[C@H](COP(=O)(O)O)[C@@H](O)[C@H]2O)cc1F`: the Virus rating in the assay on Human alphaherpesvirus 2 [2] was determined as 2; in the assay with Human respirovirus 3 [5], 1; with Human alphaherpesvirus 1 [9], 1.2; in the assay with Vaccinia virus [14], 1.4. Also, the ED50 in the assay with Human alphaherpesvirus 2 [3] was < 0.5 µM; in the assay with Human alphaherpesvirus 1 [19], 20 µM; in the assay with Human respirovirus 3 [10] it was 20 µM; in the assay with Vaccinia virus [15], 9e-05 µM. The ID50 in the assay with L1210 [17] was found to be 3.4 µM; in the assay with P388 [18] it was 3.1 µM.
With `Nc1ccn([C@@H]2O[C@H](CO)[C@@H](O)[C@@H]2O)c(=O)n1` [CYTARABINE], the Virus rating was determined as 2.7 in the assay with Human alphaherpesvirus 2 [2], 0 in the assay on Human respirovirus 3 [5], 2.7 in the assay with Human alphaherpesvirus 1 [9] and 2.8 in the assay with Vaccinia virus [14]. The ED50 in the assay with Human alphaherpesvirus 2 [3] was 1.1 µM; with Human respirovirus 3 [10], > 500 µM; in the assay on Vaccinia virus [15], 0.34 µM; with Human alphaherpesvirus 1 [16], 0.34 µM. Also, the ID50 was 2.5 µM in the assay on L1210 [17] and 1.2 µM in the assay on P388 [18]. The molecule further displayed a Cytotoxicity in the assay on Vero of 0.0005 mM.
For `Cl.Nc1nc(=O)n([C@@H]2O[C@H](CO)[C@@H](O)[C@H]2O)cc1F`, the Virus rating in the assay on Human alphaherpesvirus 2 [2] is recorded as 2.1; in the assay with Human respirovirus 3 [5], 0.8; in the assay on Human alphaherpesvirus 1 [9], 1; in the assay on Vaccinia virus [14], 1.3. Moreover, the ED50 was < 0.5 µM in the assay on Human alphaherpesvirus 2 [3], 130 µM in the assay with Human respirovirus 3 [10], 5e-05 µM in the assay on Vaccinia virus [15] and 20 µM with Human alphaherpesvirus 1 [16]. Moreover, the figures for the ID50 in the assay with L1210 [17] and in the assay with P388 [18] were 2.6 µM and 3 µM, respectively.
